From ChEMBL document CHEMBL1149773, “Synthesis, determination of the lipophilicity, anticancer and antimicrobial properties of some fused 1,2,4-triazole derivatives” (Eur J Med Chem, 2008)
Converted amounts (≈) assume the structure as drawn. The source made the active and inactive calls. No cut-off for these calls is given here.

Columns and labels:
Aspergillus sp. [1] = assay: Antimicrobial activity against Aspergillus sp. at 100 ug/mL by disc-diffusion method; format: functional; settings: read-out: IZ
Outline: (§1)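 Kirby–Bauer disc diffusion: 5 mm paper discs soaked in compound solution in DMSO (100 or 200 µg/mL; reference drugs 200 µg/mL) and laid on inoculated Mueller-Hinton agar (bacteria) or Sabouraud agar (C. albicans, Aspergillus). DMSO discs were the control. Plates ran 24 h at 35 °C. Inhibition zone diameter was scored 0–10 mm R, 11–16 mm I, 17–25 mm S; triplicate.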

Pseudomonas aeruginosa [2] = assay: Antimicrobial activity against Pseudomonas aeruginosa ATCC 27853 at 100 ug/mL by disc-diffusion method; format: functional; settings: read-out: IZ; outline: as §1
Staphylococcus aureus [3] = assay: Antimicrobial activity against Staphylococcus aureus ATCC 25923 at 100 ug/mL by disc-diffusion method; format: functional; settings: read-out: IZ; outline: as §1
Klebsiella aerogenes [4] = assay: Antimicrobial activity against Enterobacter aerogenes at 100 ug/mL by disc-diffusion method; format: functional; settings: read-out: IZ; outline: as §1
Escherichia coli [5] = assay: Antimicrobial activity against Escherichia coli ATCC 25922 at 200 ug/mL by disc-diffusion method; format: functional; settings: read-out: IZ; outline: as §1
Streptococcus pyogenes [6] = assay: Antimicrobial activity against Streptococcus pyogenes at 100 ug/mL by disc-diffusion method; format: functional; settings: read-out: IZ; outline: as §1
Candida albicans [7] = assay: Antimicrobial activity against Candida albicans ATCC 10231 at 200 ug/mL by disc-diffusion method; format: functional; settings: read-out: IZ; outline: as §1
Aspergillus sp. [8] = assay: Antimicrobial activity against Aspergillus sp. at 200 ug/mL by disc-diffusion method; format: functional; settings: read-out: IZ; outline: as §1
Streptococcus pyogenes [9] = assay: Antimicrobial activity against Streptococcus pyogenes at 200 ug/mL by disc-diffusion method; format: functional; settings: read-out: IZ; outline: as §1
[10] = system: Staphylococcus epidermidis; assay: Antimicrobial activity against Staphylococcus epidermidis at 200 ug/mL by disc-diffusion method; format: functional; settings: read-out: IZ; outline: as §1
Streptococcus agalactiae [11] = assay: Antimicrobial activity against Streptococcus agalactiae at 200 ug/mL by disc-diffusion method; format: functional; settings: read-out: IZ; outline: as §1
Klebsiella aerogenes [12] = assay: Antimicrobial activity against Enterobacter aerogenes at 200 ug/mL by disc-diffusion method; format: functional; settings: read-out: IZ; outline: as §1
Klebsiella pneumoniae [13] = assay: Antimicrobial activity against Klebsiella pneumoniae at 100 ug/mL by disc-diffusion method; format: functional; settings: read-out: IZ; outline: as §1
Pseudomonas aeruginosa [14] = assay: Antimicrobial activity against Pseudomonas aeruginosa ATCC 27853 at 200 ug/mL by disc-diffusion method; format: functional; settings: read-out: IZ; outline: as §1
Candida albicans [15] = assay: Antimicrobial activity against Candida albicans ATCC 10231 after 24 hrs by microdilution assay; format: functional; settings: ATCC 10231, 24 h
Escherichia coli [16] = assay: Antimicrobial activity against Escherichia coli ATCC 25922 at 100 ug/mL by disc-diffusion method; format: functional; settings: read-out: IZ; outline: as §1
[17] = Lipophilicity, log kw in dioxane aqueous system at pH 3.5; format: physicochemical; settings: buffer
Outline: (§2)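 RP-HPLC on an octadecyl silica column (150 × 4.6 mm, 5 µm) at 22 ± 1 °C, flow 1.0 mL min⁻¹, UV detection at 254 nm. Mobile phase was methanol, acetonitrile or dioxane with water and 0.01 M phosphate buffer pH 3.5 containing 0.05 M DEA. log k_W was extrapolated to pure water by regression.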

Staphylococcus aureus [18] = assay: Antimicrobial activity against Staphylococcus aureus ATCC 25923 at 200 ug/mL by disc-diffusion method; format: functional; settings: read-out: IZ; outline: as §1
Klebsiella pneumoniae [19] = assay: Antimicrobial activity against Klebsiella pneumoniae at 200 ug/mL by disc-diffusion method; format: functional; settings: read-out: IZ; outline: as §1
Proteus vulgaris [20] = assay: Antimicrobial activity against Proteus vulgaris at 200 ug/mL by disc-diffusion method; format: functional; settings: read-out: IZ; outline: as §1
[21] = system: Staphylococcus epidermidis; assay: Antimicrobial activity against Staphylococcus epidermidis at 100 ug/mL by disc-diffusion method; format: functional; settings: read-out: IZ; outline: as §1
Streptococcus agalactiae [22] = assay: Antimicrobial activity against Streptococcus agalactiae at 100 ug/mL by disc-diffusion method; format: functional; settings: read-out: IZ; outline: as §1
Proteus vulgaris [23] = assay: Antimicrobial activity against Proteus vulgaris at 100 ug/mL by disc-diffusion method; format: functional; settings: read-out: IZ; outline: as §1
Candida albicans [24] = assay: Antimicrobial activity against Candida albicans ATCC 10231 at 100 ug/mL by disc-diffusion method; format: functional; settings: read-out: IZ; outline: as §1
[25] = Growth inhibition of african green monkey Vero cells at 146.7 uM; format: cell-based; settings: chlorocebus sabaeus, read-out: GI
Outline: (§3)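 Vero, LS180, SiHa, T47D or primary HSF cells were seeded at 10^4 cells per mL and preincubated in microtiter plates. Compounds were added at 10 or 50 µg mL⁻¹ (printed µM equivalents depend on the compound) and incubated 72 h. End-point was BrdU labelling read spectrophotometrically on an ELISA reader. Growth inhibition is % versus untreated controls; triplicates.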

Vero = assay: Induction of DNA damage in african green monkey Vero cells at 29.3 uM; format: cell-based; settings: chlorocebus sabaeus
Outline: (§4)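 Cells were treated at 29.3 µM (10 µg mL⁻¹) and washed twice with PBS. DNA was isolated with lysis buffer plus proteinase K, or cells were lysed as agarose plugs. Samples ran on 1% agarose with propidium iodide at 120 V for 1.5 h at room temperature […]. Experiments were repeated three times. The comet assay was also run on T47D.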

[26] = Antiproliferative activity against human RPMI cells assessed as cell viability at 50 uM by MTT assay; format: functional; settings: read-out: Activity
Outline: (§5)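 Log-phase cells, kept in supplemented RPMI 1640 (HSF in DMEM/10% FBS) at 37 °C, 5% CO2, were exposed 24 h to 1, 50 or 100 µM compound from DMSO. They were washed, given 0.5 mg/mL MTT in HEPES buffer pH 7.4 for 45 min at 37 °C, and formazan was dissolved in DMSO and read at 570 nm. Values are % viability versus control from three independent measurements.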

[27] = Antiproliferative activity against human skin fibroblast assessed as cell viability at 1 uM by MTT assay; format: cell-based; settings: human skin fibroblasts, read-out: Activity; outline: as §5
LS180 [28] = assay: Induction of DNA damage in human LS180 cells at 29.3 uM; format: functional, cell-based; outline: as §4
[29] = Antiproliferative activity against human RPMI cells assessed as cell viability at 100 uM by MTT assay; format: functional; settings: read-out: Activity; outline: as §5
HeLa [30] = assay: Antiproliferative activity against human HeLa cells assessed as cell viability at 1 uM by MTT assay; format: functional; settings: read-out: Activity; outline: as §5
SiHa [31] = assay: Induction of DNA damage in human SiHa cells at 29.3 uM; format: functional, cell-based; outline: as §4
[32] = Growth inhibition of human LS180 cells at 29.3 uM; format: functional; settings: read-out: GI; outline: as §3
[33] = Antiproliferative activity against human skin fibroblast assessed as cell viability at 100 uM by MTT assay; format: cell-based; settings: human skin fibroblasts, read-out: Activity
Outline: (§6)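 MTT viability assay on primary human skin fibroblasts grown in DMEM with 10% FBS and penicillin/streptomycin. Compounds were dissolved in DMSO and given at 1, 50 or 100 µM for 24 h. Cells were washed in HEPES-buffered medium (pH 7.4) and then given MTT 0.5 mg mL⁻¹ for 45 min at 37 °C. Formazan was dissolved in DMSO and read at 570 nm. Viability is % of control; three independent measurements.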

[34] = Growth inhibition of african green monkey Vero cells at 29.3 uM; format: cell-based; settings: chlorocebus sabaeus, read-out: GI; outline: as §3
SiHa [35] = assay: Growth inhibition of human SiHa cells at 29.3 uM; format: functional; settings: read-out: GI; outline: as §3
SiHa [36] = assay: Growth inhibition of human SiHa cells at 146.7 uM; format: functional; settings: read-out: GI; outline: as §3
T47D [37] = assay: Effect on superoxide dismutase gene expression in human T47D cells at 29.3 uM; format: functional, cell-based
Outline: (§7)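 LS180 and T47D cells were incubated at 29.3 µM (10 µg mL⁻¹). SOD gene expression was visualised by electrophoresis on 1% agarose gel against an untreated control.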

T47D [38] = assay: Growth inhibition of human T47D cells at 29.3 uM; format: functional; settings: read-out: GI; outline: as §3
[39] = Lipophilicity, log kw in methanol aqueous system at pH 3.5; format: physicochemical; outline: as §2
T47D [40] = assay: Growth inhibition of human T47D cells at 146.7 uM; format: functional; settings: read-out: GI; outline: as §3
HeLa [41] = assay: Antiproliferative activity against human HeLa cells assessed as cell viability at 50 uM by MTT assay; format: functional; settings: read-out: Activity; outline: as §5
[42] = Antiproliferative activity against human RPMI cells assessed as cell viability at 1 uM by MTT assay; format: functional; settings: read-out: Activity; outline: as §5
LS180 [43] = assay: Effect on superoxide dismutase gene expression in human LS180 cells at 29.3 uM; format: functional, cell-based; outline: as §7
[44] = Antiproliferative activity against human skin fibroblast assessed as cell viability at 50 uM by MTT assay; format: cell-based; settings: human skin fibroblasts, read-out: Activity; outline: as §6
[45] = Growth inhibition of human skin fibroblast at 29.3 uM; format: cell-based; settings: human skin fibroblasts, read-out: GI; outline: as §3
[46] = Growth inhibition of human skin fibroblast at 146.7 uM; format: cell-based; settings: human skin fibroblasts, read-out: GI; outline: as §3
[47] = Growth inhibition of human LS180 cells at 146.7 uM; format: functional; settings: read-out: GI; outline: as §3
T47D [48] = assay: Induction of DNA damage in human T47D cells at 29.3 uM; format: functional, cell-based; outline: as §4
HeLa [49] = assay: Antiproliferative activity against human HeLa cells assessed as cell viability at 100 uM by MTT assay; format: functional; settings: read-out: Activity; outline: as §5
[50] = Lipophilicity, log kw in acetonitrile aqueous system at pH 3.5; format: physicochemical; outline: as §2

Sc1nnc2n1CCN2c1ccc(Cl)cc1
zone of inhibition at 100 µg/mL (Aspergillus sp. [1]): 0 mm | zone of inhibition at 100 µg/mL (Pseudomonas aeruginosa [2]): 0 mm | zone of inhibition at 100 µg/mL (Staphylococcus aureus [3]): 0 mm | zone of inhibition at 100 µg/mL (Klebsiella aerogenes [4]): 0 mm | zone of inhibition at 200 µg/mL (Escherichia coli [5]): 0 mm | zone of inhibition at 100 µg/mL (Streptococcus pyogenes [6]): 0 mm | zone of inhibition at 200 µg/mL (Candida albicans [7]): 17 mm | zone of inhibition at 200 µg/mL (Aspergillus sp. [8]): 0 mm | zone of inhibition at 200 µg/mL (Streptococcus pyogenes [9]): 0 mm | zone of inhibition at 200 µg/mL [10]: 0 mm | zone of inhibition at 200 µg/mL (Streptococcus agalactiae [11]): 0 mm | zone of inhibition at 200 µg/mL (Klebsiella aerogenes [12]): 0 mm | zone of inhibition at 100 µg/mL (Klebsiella pneumoniae [13]): 0 mm | zone of inhibition at 200 µg/mL (Pseudomonas aeruginosa [14]): 0 mm | MIC (Candida albicans [15]): 30.9 µM (≈ 7.81 µg/mL) | zone of inhibition at 100 µg/mL (Escherichia coli [16]): 0 mm | logKw [17]: -0.09 | zone of inhibition at 200 µg/mL (Staphylococcus aureus [18]): 0 mm | zone of inhibition at 200 µg/mL (Klebsiella pneumoniae [19]): 0 mm | zone of inhibition at 200 µg/mL (Proteus vulgaris [20]): 0 mm | zone of inhibition at 100 µg/mL [21]: 0 mm | zone of inhibition at 100 µg/mL (Streptococcus agalactiae [22]): 0 mm | zone of inhibition at 100 µg/mL (Proteus vulgaris [23]): 0 mm | zone of inhibition at 100 µg/mL (Candida albicans [24]): 17 mm

Cc1cc(Cl)ccc1OCc1nnc2n1CCN2c1ccccc1
inhibition at 146.7 µM [25]: 20% | Activity (Vero): Active | viability at 50 µM [26]: 114% | viability at 1 µM [27]: 79.2% | Activity (LS180 [28]): Active | viability at 100 µM [29]: 108% | viability at 1 µM (HeLa [30]): 65.6% | Activity (SiHa [31]): Active | inhibition of growth at 29.3 µM [32]: 35% | viability at 100 µM [33]: 72.5% | inhibition at 29.3 µM [34]: 20% | inhibition of growth at 29.3 µM (SiHa [35]): 30% | inhibition of growth at 146.7 µM (SiHa [36]): 30% | Activity (T47D [37]): Active | inhibition of growth at 29.3 µM (T47D [38]): 25% | logKw [39]: 1.62 | inhibition of growth at 146.7 µM (T47D [40]): 40% | viability at 50 µM (HeLa [41]): 75.1% | viability at 1 µM [42]: 112% | Activity (LS180 [43]): Active | logKw [17]: 1.17 | viability at 50 µM [44]: 76.8% | inhibition at 29.3 µM [45]: 4% | inhibition at 146.7 µM [46]: 8% | inhibition of growth at 146.7 µM [47]: 39% | Activity (T47D [48]): Active | viability at 100 µM (HeLa [49]): 75.9% | logKw [50]: 1.36
